These results are taken from ChEMBL document CHEMBL1142586, “Bisnortriterpenes from Salacia madagascariensis” (J Nat Prod, 2005).

One data set relates to Leishmania donovani. Description: Antileishmanial activity against Leishmania donovani promastigotes after 48 hrs by alamar blue assay. The class given is functional, organism-based. In a few lines:
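IC50 (µg/mL) was determined in two separate tests against Leishmania donovani, and the mean of the tests was reported. IC90 was also determined.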
(The colour change of resazurin is a common sign of viable cells or microbes.)

The subject of data set [1] is Staphylococcus aureus. Description: Antimicrobial activity against Staphylococcus aureus by NCCLS method. Format: functional, organism-based.
The subject of data set [2] is Staphylococcus aureus. Description: Antimicrobial activity against methicillin-resistant Staphylococcus aureus by NCCLS method. The class given is functional, organism-based.
Data set [3] relates to Mycobacterium intracellulare. Description: Antimicrobial activity against Mycobacterium intracellular by alamar blue test. The class given is functional, organism-based.
Data set [4] has as its system Plasmodium falciparum. Description: Antiplasmodial activity against Plasmodium falciparum D6. Format: functional, organism-based.
Data set [5] in a line: Selectivity index, ratio of IC50 for african green monkey (Cercopithecus aethiops) Vero cells to IC50 for Plasmodium falciparum D6. The class given is toxicity, cell-based. Conditions: read-out: Selectivity Index. In a few lines:
(§1)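 The index was calculated as the VERO (monkey kidney cell line) IC50 divided by the IC50 against the respective P. falciparum clone.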

Data set [6] concerns Plasmodium falciparum. Description: Antiplasmodial activity against Plasmodium falciparum W2. Format: functional, organism-based.
Data set [7] in a line: Selectivity index, ratio of IC50 for african green monkey (Cercopithecus aethiops) Vero cells to IC50 for Plasmodium falciparum W2. The class given is toxicity, cell-based. To be noted: read-out: Selectivity Index. The essentials: as §1
A further data set has as its system Vero. Description: Cytotoxicity against african green monkey Vero cells. Conditions: Chlorocebus sabaeus. Format: cell-based.
The nature of data set [8]: Selectivity index, ratio of IC50 for african green monkey VERO cells to IC50 for Leishmania donovani. Conditions: read-out: Selectivity Index. Format: toxicity, cell-based. The essentials:
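The index was calculated as the VERO cell IC50 divided by the mean IC50 against L. donovani from the two tests.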

Another data set has as its system Leishmania mexicana. Description: Antileishmanial activity against Leishmania mexicana. The class given is functional, organism-based.

Converted amounts (≈) assume the structure as drawn.

The term IC50 denotes the concentration that gives 50% inhibition. What is called IC90 is the concentration needed for an effect of 90%. With `CC1=C(O)C(=O)C=C2C1=CC=C1[C@@]2(C)CC[C@@]2(C)[C@@H]3C[C@@H](CO)CC[C@]3(C)CC[C@]12C`, the IC50 in the data set on Leishmania donovani is 0.027 µg/mL (≈ 0.0639 µM); in the data set on Staphylococcus aureus [1] it was 0.65 µg/mL (≈ 1.54 µM); in the data set with Staphylococcus aureus [2], 0.7 µg/mL (≈ 1.66 µM); in [3] it was 15 µg/mL (≈ 35.5 µM); in the data set on Plasmodium falciparum [4], 0.068 µg/mL (≈ 0.161 µM); in the data set with Plasmodium falciparum [6] it was 0.068 µg/mL (≈ 0.161 µM). Also, the IC50 in the data set with Vero came out at 2.1 µg/mL (≈ 4.97 µM). This compound had an IC90 with Leishmania donovani of 0.057 µg/mL (≈ 0.135 µM). Moreover, the selectivity ratio in [5], in [7] and in data set [8] was 31 throughout.
`C[C@@H]1[C@H](O)[C@@H](C)/C=C/C=C/C=C/C=C/C=C/C=C/C=C/[C@H](O[C@@H]2O[C@H](C)[C@@H](O)[C@H](N)[C@@H]2O)C[C@@H]2O[C@](O)(C[C@@H](O)C[C@@H](O)[C@H](O)CC[C@@H](O)C[C@@H](O)CC(=O)O[C@H]1C)C[C@H](O)[C@H]2C(=O)O` [AMPHOTERICIN B]: in the data set with Leishmania donovani, the concentration for half-maximal inhibition (IC50) turned out to be 0.11 µg/mL (≈ 0.119 µM) and it took 0.23 µg/mL (≈ 0.249 µM) to reach the 90% level (IC90). This compound also yielded an IC50 in the data set with Vero of 6.5 µg/mL (≈ 7.03 µM). In addition, the selectivity ratio in [8] worked out at 59.
In turn, `C[C@@H]1CC[C@H]2[C@@H](C)C(=O)O[C@@H]3O[C@@]4(C)CC[C@@H]1[C@]32OO4` [ARTEMISININ] displayed an IC50 in the data set with Plasmodium falciparum [6] of 0.0018 µg/mL (≈ 0.00638 µM).
In the case of `C=C1CC[C@]2(C)CC[C@]3(C)C4=CC=C5C(=CC(=O)C(O)=C5C)[C@]4(C)CC[C@@]3(C)[C@@H]2C1` [ISOIGUESTERIN], the IC50 in the data set on Leishmania donovani was 0.032 µg/mL (≈ 0.0791 µM); with Leishmania mexicana it was 0.035 µg/mL (≈ 0.0865 µM); in the data set on Staphylococcus aureus [1] it was 0.85 µg/mL (≈ 2.1 µM); in the data set with Staphylococcus aureus [2], 0.85 µg/mL (≈ 2.1 µM); in data set [3], 4.5 µg/mL (≈ 11.1 µM); with Plasmodium falciparum [4] it was 0.2 µg/mL (≈ 0.494 µM). Besides, the figures for the IC50 in the data set on Plasmodium falciparum [6] and in the data set with Vero were 0.17 µg/mL (≈ 0.42 µM) and 1.6 µg/mL (≈ 3.95 µM), respectively. This compound also displayed a 90% effect concentration (IC90) with Leishmania donovani of 0.055 µg/mL (≈ 0.136 µM). Moreover, the results for the selectivity ratio in data set [5], in data set [7] and in data set [8] were 3.4, 3.9 and 50, respectively.
